Measurements as given in ChEMBL document CHEMBL1154729, “Discovery of novel antitubercular 2,10-dihydro-4aH-chromeno[3,2-c]pyridin-3-yl derivatives” (Eur J Med Chem, 2010).
In brackets after ≈: the same amount, converted by molar mass.

Key:
[1] = system: Mycobacterium tuberculosis; assay: Antimycobacterial activity against Mycobacterium tuberculosis H37Rv by agar dilution method; assay type: functional
Method in brief: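 Agar dilution MIC on Middlebrook 7H11 agar supplemented with OADC, following NCCLS-like procedure; determined in duplicate.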

Vero = assay: Cytotoxicity against african green monkey Vero cells after 72 hrs by MTT assay; assay type: cell-based; settings: Chlorocebus sabaeus
Method in brief: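 Vero monkey kidney cells exposed to compounds by serial double dilution up to 62.5 µg/mL for 72 h. Viability read from cellular MTT conversion to formazan (Cell Titer 96 non-radioactive proliferation assay); IC50 reported.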

[2] = Selectivity index, ratio of IC50 for african green monkey Vero cells to MIC for Mycobacterium tuberculosis H37Rv; assay type: functional
[3] = system: Mycobacterium tuberculosis; assay: Antimycobacterial activity against Mycobacterium tuberculosis ATCC 35801 infected in CD1 mouse assessed as bacterial load in lungs at 25 mg/kg, ip administered 10 days postinfection for 10 days measured after 35 days of infection (Rvb=7.99 +/- 0.16 log CFU); assay type: functional; settings: route intraperitoneal
[4] = system: Mycobacterium tuberculosis; assay: Antimycobacterial activity against Mycobacterium tuberculosis ATCC 35801 infected in CD1 mouse assessed as bacterial load in spleen at 25 mg/kg, ip administered 10 days postinfection for 10 days measured after 35 days of infection (Rvb=9.02 +/- 0.21 log CFU); assay type: functional; settings: route intraperitoneal

Row | SMILES | MIC [1] | IC50 (Vero) | Selectivity Index [2] | log10cfu [3] | log10cfu [4]
1 | Cc1ccc2ccc(C(=O)NCC3=C[C@@H]4Oc5ccccc5C(=O)C4=CN3c3ncccc3C)cc2c1 | 0.41 µM (≈ 0.2 µg/mL) | > 128 µM | – | – | –
2 | Cc1cccnc1N1C=C2C(=O)c3ccccc3O[C@H]2C=C1CNC(=O)c1cccc(Cl)c1 | 1.7 µM (≈ 0.778 µg/mL) | > 136 µM | – | – | –
3 | Cc1ccc(C(=O)NCC2=C[C@@H]3Oc4ccccc4C(=O)C3=CN2c2ncc(Br)cc2Br)cc1 | 5.38 µM (≈ 3.13 µg/mL) | – | – | – | –
4 | Cc1cccnc1N1C=C2C(=O)c3ccccc3O[C@H]2C=C1CNC(=O)c1ccc(Cl)cc1 | 1.7 µM (≈ 0.778 µg/mL) | 136 µM | – | – | –
5 | O=C(NCC1=C[C@@H]2Oc3ccccc3C(=O)C2=CN1c1ncc(Br)cc1Br)c1ccc(Cl)cc1 | 2.95 µM (≈ 1.77 µg/mL) | > 104 µM | – | – | –
6 | O=C(COc1ccccc1)NCC1=C[C@@H]2Oc3ccccc3C(=O)C2=CN1c1ncc(Br)cc1Br | 10.5 µM (≈ 6.25 µg/mL) | – | – | – | –
7 | Cc1ccc(C(=O)NCC2=C[C@@H]3Oc4ccccc4C(=O)C3=CN2c2ncccc2C)cc1 | 1.78 µM (≈ 0.779 µg/mL) | > 143 µM | – | – | –
8 | O=C(NCC1=C[C@@H]2Oc3ccccc3C(=O)C2=CN1c1ncc(Br)cc1Br)c1ccc(F)cc1 | 10.7 µM (≈ 6.24 µg/mL) | – | – | – | –
9 | Cc1cccnc1N1C=C2C(=O)c3ccccc3O[C@H]2C=C1CNC(=O)COc1ccccc1 | 13.8 µM (≈ 6.25 µg/mL) | – | – | – | –
10 | O=C(NCC1=C[C@@H]2Oc3ccccc3C(=O)C2=CN1c1ncc(Br)cc1Br)c1ccc2ccccc2c1 | 2.52 µM (≈ 1.56 µg/mL) | 101 µM | – | – | –
11 | O=C(NCC1=C[C@@H]2Oc3ccccc3C(=O)C2=CN1c1ncc(Br)cc1Br)c1ccccc1 | 11 µM (≈ 6.25 µg/mL) | – | – | – | –
12 | Cc1ccc2ccc(C(=O)NCC3=C[C@@H]4Oc5ccccc5C(=O)C4=CN3c3ncc(Br)cc3Br)cc2c1 | 1.23 µM (≈ 0.777 µg/mL) | 99 µM | – | – | –
13 | CCc1ccc(C(=O)NCC2=C[C@@H]3Oc4ccccc4C(=O)C3=CN2c2ncccc2C)cc1 | 0.22 µM (≈ 0.0993 µg/mL) | > 138 µM | 629 | 6.88 | 6.08
14 | CCc1ccc(C(=O)NCC2=C[C@@H]3Oc4ccccc4C(=O)C3=CN2c2ncc(Br)cc2Br)cc1 | 2.6 µM (≈ 1.55 µg/mL) | 105 µM | – | – | –
15 | O=C(NCC1=C[C@@H]2Oc3ccccc3C(=O)C2=CN1c1ncc(Br)cc1Br)c1cccc(Cl)c1 | 5.2 µM (≈ 3.13 µg/mL) | 104 µM | – | – | –
16 | Cc1cccnc1N1C=C2C(=O)c3ccccc3O[C@H]2C=C1CNC(=O)c1ccc2ccccc2c1 | 0.84 µM (≈ 0.398 µg/mL) | 142 µM | – | – | –
17 | O=C(NCC1=C[C@@H]2Oc3ccccc3C(=O)C2=CN1c1ncc(Br)cc1Br)c1ccc(Cl)c(Cl)c1 | 9.82 µM (≈ 6.25 µg/mL) | 50.7 µM | – | – | –
18 | COc1ccc(C(=O)NCC2=C[C@@H]3Oc4ccccc4C(=O)C3=CN2c2ncc(Br)cc2Br)cc1 | 10.5 µM (≈ 6.25 µg/mL) | – | – | – | –
19 | COc1ccc(C(=O)NCC2=C[C@@H]3Oc4ccccc4C(=O)C3=CN2c2ncccc2C)cc1 | 1.72 µM (≈ 0.78 µg/mL) | > 138 µM | – | – | –
20 | Cc1cccnc1N1C=C2C(=O)c3ccccc3O[C@H]2C=C1CNC(=O)c1ccc(F)cc1 | 7.09 µM (≈ 3.13 µg/mL) | > 142 µM | – | – | –
21 | Cc1cccnc1N1C=C2C(=O)c3ccccc3O[C@H]2C=C1CNC(=O)c1ccccc1 | 7.36 µM (≈ 3.12 µg/mL) | > 148 µM | – | – | –
22 | CC[C@@H](CO)NCCN[C@@H](CC)CO [ETHAMBUTOL] | 7.63 µM (≈ 1.56 µg/mL) | > 306 µM | – | – | –
23 | NNC(=O)c1ccncc1 [ISONIAZID] | 0.36 µM (≈ 0.0494 µg/mL) | > 456 µM | – | 5.86 | 4.71
24 | CC1COc2c(N3CCN(C)CC3)c(F)cc3c(=O)c(C(=O)O)cn1c23 (centres undefined) [OFLOXACIN] | 2.13 µM (≈ 0.77 µg/mL) | > 155 µM | – | – | –
25 | CO[C@H]1/C=C/O[C@@]2(C)Oc3c(C)c(O)c4c(O)c(c(/C=N/N5CCN(C)CC5)c(O)c4c3C2=O)NC(=O)/C(C)=C\C=C\[C@H](C)[C@H](O)[C@@H](C)[C@@H](O)[C@@H](C)[C@H](OC(C)=O)[C@@H]1C [RIFAMPIN] | 0.12 µM (≈ 0.0988 µg/mL) | > 75.9 µM | – | – | –
